Here are results for nine compounds from ChEMBL document CHEMBL2086248, “Synthesis of some novel 1-(2-naphthyl)-2-(imidazol-1-yl)ethanone oxime ester derivatives and evaluation of their anticonvulsant activity” (Eur J Med Chem, 2012).

In data set [1] the test system is Mus musculus. The data set can be described thus: Neurotoxicity in mouse assessed as motor impairment at 30 mg/kg, ip after 0.5 hrs by rotarod test. Format: toxicity, organism-based. Also on record: dose 30 mg/kg, route intraperitoneal. To be noted: in vivo. In short, it runs like this: (§1)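 Swiss albino mice (20-24 g) were dosed ip with a suspension in 30% aqueous PEG 400 and tested 0.5 h or 4 h later. They were placed on a knurled wooden rod 1 inch in diameter, rotating at 6 rpm. Toxicity meant failure to stay on the rod for at least 1 min in each of three trials. Scored as number toxic/number tested (4 mice at 0.5 h, 2 at 4 h).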

The test system of data set [2] is Mus musculus. Nature of the data set: Neurotoxicity in mouse assessed as motor impairment at 100 mg/kg, ip after 0.5 hrs by rotarod test. The format is toxicity, organism-based. Set-up: dose 100 mg/kg, route intraperitoneal. To be noted: in vivo. In short, it runs like this: as §1
On the technique in general: Falling from the rotarod earlier than controls is read as motor impairment.

Data set [3] deals with Mus musculus. Nature of the data set: Neurotoxicity in mouse assessed as motor impairment at 300 mg/kg, ip after 0.5 hrs by rotarod test. The format is toxicity, organism-based. Set-up: dose 300 mg/kg, route intraperitoneal. To be noted: in vivo. In short, it runs like this:
as §1

Data set [4] deals with Mus musculus. The data set can be described thus: Neurotoxicity in mouse assessed as motor impairment at 30 mg/kg, ip after 4 hrs by rotarod test. Set-up: dose 30 mg/kg, route intraperitoneal. Format: toxicity, organism-based. To be noted: in vivo. In a few lines:
as §1

The subject of data set [5] is Mus musculus. Nature of the data set: Neurotoxicity in mouse assessed as motor impairment at 100 mg/kg, ip after 4 hrs by rotarod test. Format: toxicity, organism-based. Also on record: dose 100 mg/kg, route intraperitoneal. To be noted: in vivo. In a few lines: as §1
In data set [6] the test system is Mus musculus. Nature of the data set: Neurotoxicity in mouse assessed as motor impairment at 300 mg/kg, ip after 4 hrs by rotarod test. Format: toxicity, organism-based. Also on record: dose 300 mg/kg, route intraperitoneal. To be noted: in vivo. In short, it runs like this:
as §1

For data set [7], the system named is Mus musculus. The data set can be described thus: Anticonvulsant activity in mouse assessed as protection against maximal electroshock-induced seizures at 30 mg/kg, ip after 0.5 hrs. The format is functional, organism-based. Set-up: dose 30 mg/kg. In a few lines: (§2)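 Swiss albino mice (20-24 g) received an ip suspension in 30% aqueous PEG 400 and were tested 0.5 h and 4 h after dosing. Shock was delivered through corneal electrodes from a constant current unit, with 0.9% saline dropped into the eyes first. Protection meant abolition of the hind limb tonic extension. Scored as number protected/number tested, one mouse per dose and time.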
(In the maximal electroshock model the usual endpoint is tonic extension of the hind limbs.)

Data set [8] deals with Mus musculus. Nature of the data set: Anticonvulsant activity in mouse assessed as protection against maximal electroshock-induced seizures at 100 mg/kg, ip after 0.5 hrs. Also on record: dose 100 mg/kg. Format: functional, organism-based. In a few lines:
as §2

Data set [9] has as its system Mus musculus. Nature of the data set: Anticonvulsant activity in mouse assessed as protection against maximal electroshock-induced seizures at 300 mg/kg, ip after 0.5 hrs. Set-up: dose 300 mg/kg. Format: functional, organism-based. In short, it runs like this:
as §2

In data set [10] the test system is Mus musculus. Nature of the data set: Anticonvulsant activity in mouse assessed as protection against maximal electroshock-induced seizures at 30 mg/kg, ip after 4 hrs. Format: functional, organism-based. Set-up: dose 30 mg/kg. In a few lines:
as §2

Data set [11] has as its system Mus musculus. The data set can be described thus: Anticonvulsant activity in mouse assessed as protection against maximal electroshock-induced seizures at 100 mg/kg, ip after 4 hrs. The format is functional, organism-based. Also on record: dose 100 mg/kg. In a few lines:
as §2

Data set [12] relates to Mus musculus. The data set can be described thus: Anticonvulsant activity in mouse assessed as protection against maximal electroshock-induced seizures at 300 mg/kg, ip after 4 hrs. Format: functional, organism-based. Set-up: dose 300 mg/kg. In short, it runs like this:
as §2

The subject of data set [13] is Mus musculus. The data set can be described thus: Anticonvulsant activity in mouse assessed as protection against subcutaneous pentylenetetrazole-induced seizures at 30 mg/kg, ip after 0.5 hrs. Also on record: dose 30 mg/kg. Format: functional, organism-based. In short, it runs like this: (§3)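 Swiss albino mice (20-24 g) were dosed ip with a suspension in 30% aqueous PEG 400 and challenged 0.5 h or 4 h later. Protection meant no threshold seizure (clonic spasms lasting at least 5 s). Scored as number protected/number tested, one mouse per dose and time.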

For data set [14], the system named is Mus musculus. Nature of the data set: Anticonvulsant activity in mouse assessed as protection against subcutaneous pentylenetetrazole-induced seizures at 100 mg/kg, ip after 0.5 hrs. The format is functional, organism-based. Also on record: dose 100 mg/kg. In short, it runs like this: as §3
Data set [15] relates to Mus musculus. The data set can be described thus: Anticonvulsant activity in mouse assessed as protection against subcutaneous pentylenetetrazole-induced seizures at 300 mg/kg, ip after 0.5 hrs. The format is functional, organism-based. Also on record: dose 300 mg/kg. In short, it runs like this:
as §3

Data set [16] concerns Mus musculus. The data set can be described thus: Anticonvulsant activity in mouse assessed as protection against subcutaneous pentylenetetrazole-induced seizures at 30 mg/kg, ip after 4 hrs. The format is functional, organism-based. Also on record: dose 30 mg/kg. In short, it runs like this: as §3
Data set [17] relates to Mus musculus. Nature of the data set: Anticonvulsant activity in mouse assessed as protection against subcutaneous pentylenetetrazole-induced seizures at 300 mg/kg, ip after 4 hrs. Format: functional, organism-based. Set-up: dose 300 mg/kg. In a few lines: as §3
Data set [18] has as its system Mus musculus. Nature of the data set: Anticonvulsant activity in mouse assessed as protection against subcutaneous pentylenetetrazole-induced seizures at 100 mg/kg, ip after 4 hrs. Format: functional, organism-based. Set-up: dose 100 mg/kg. In short, it runs like this: as §3

Activity calls are given as the source filed them.

With `CC(C)CC(=O)O/N=C(\Cn1ccnc1)c1ccc2ccccc2c1.Cl`, the Activity entry in data set [1], in [2], in data set [3], in [4], in data set [5] and in [6] was “Non-toxic” each time. The outcome in [7], in data set [10], in [13], in data set [14], in data set [15] and in data set [16] was inactive. In addition, the outcome in data set [17] and in data set [18] was inactive. The outcome in data set [8], in data set [9], in data set [11] and in [12] was Active.

With `CCC(=O)O/N=C(\Cn1ccnc1)c1ccc2ccccc2c1.Cl`, the Activity entry in data set [1], in data set [2], in [3], in [4], in data set [5] and in data set [6] was “Non-toxic” throughout. Also, the result in data set [7], in data set [10], in [11], in [12], in data set [13] and in data set [14] was inactive. Also, the result in data set [16], in data set [17] and in data set [18] was inactive. In addition, the result in data set [8], in [9] and in [15] was Active.

With `COc1cccc(C(=O)O/N=C(\Cn2ccnc2)c2ccc3ccccc3c2)c1`, the Activity result in data set [1], in [2], in [3], in data set [4], in [5] and in data set [6] was “Non-toxic” each time. For the same compound, the result in data set [7], in data set [8], in [10], in [11], in data set [12] and in [13] was inactive. Besides, the outcome in data set [14], in data set [15], in data set [16], in data set [17] and in data set [18] was inactive. Besides, the outcome in data set [9] was Active.

As to `COc1ccc(C(=O)O/N=C(\Cn2ccnc2)c2ccc3ccccc3c2)cc1`, the Activity result in data set [1], in data set [2], in data set [3], in data set [4], in data set [5] and in data set [6] was “Non-toxic” in each case. For the same compound, the result in data set [7], in data set [8], in [9], in [10], in data set [11] and in [12] was inactive. Besides, the result in data set [13], in [14], in data set [16], in data set [17] and in [18] was inactive. The outcome in data set [15] was Active.

As to `Cc1cccc(C(=O)O/N=C(\Cn2ccnc2)c2ccc3ccccc3c2)c1`, the Activity result in data set [1], in [2], in [3], in data set [4], in data set [5] and in data set [6] was “Non-toxic” each time. The result in data set [7], in [8], in [9], in data set [10], in data set [11] and in data set [12] was inactive. Also, the outcome in [13], in data set [14], in [16] and in data set [18] was inactive. The result in data set [15] and in [17] was Active.

In the case of `Cc1ccc(C(=O)O/N=C(\Cn2ccnc2)c2ccc3ccccc3c2)cc1`, the Activity entry in data set [1], in data set [2], in data set [3], in data set [4], in data set [5] and in data set [6] was “Non-toxic” each time. The outcome in [7], in data set [10], in [11], in [12], in data set [13] and in data set [16] was inactive. Besides, the outcome in data set [18] was inactive. Also, the result in [8], in [9], in data set [14], in data set [15] and in data set [17] was Active.

Regarding `CCCCC(=O)O/N=C(\Cn1ccnc1)c1ccc2ccccc2c1.Cl`, the Activity result in data set [1], in data set [2], in [3], in [4], in data set [5] and in [6] was “Non-toxic” each time. Besides, the outcome in [7], in data set [8] and in data set [9] was Active. The outcome in data set [10], in data set [11], in data set [12], in [13], in [14] and in [15] was inactive. Moreover, the result in data set [16], in data set [17] and in [18] was inactive.

As to `CCCC(=O)O/N=C(\Cn1ccnc1)c1ccc2ccccc2c1.Cl`, the Activity result was “Non-toxic” in data set [1]; “Non-toxic” in data set [2]; “Toxic” in data set [3]; “Non-toxic” in data set [4]; “Non-toxic” in data set [5]; “Non-toxic” in data set [6]. Moreover, the outcome in [7], in [8], in [9], in data set [12] and in data set [17] was Active. The outcome in data set [10], in data set [11], in data set [13], in [14], in [15] and in data set [16] was inactive. Also, in data set [18], the outcome was inactive.

As to `Cc1ccccc1C(=O)O/N=C(\Cn1ccnc1)c1ccc2ccccc2c1`, the Activity entry in data set [1], in data set [2], in [3], in [4], in [5] and in data set [6] was “Non-toxic” throughout. Moreover, the outcome in data set [7], in data set [8], in data set [10], in [11], in data set [13] and in data set [14] was inactive. The result in data set [15], in data set [16], in data set [17] and in [18] was inactive. The outcome in data set [9] and in data set [12] was Active.
